# Screening results (PubChem)
# An excerpt weighted towards active compounds, which were near 4% of everything screened.
# rRNA inh HTS – reduced GFP signal of wild-type E. coli, primary screen, bacterial rRNA inhibitor project, GFP/RFP fluorescence, OD600, single point; E. coli WT GFP vs humanized-ribosome RFP mutants, 24 h; hits give low values; DMSO median 0, no signal -100; GFP signal change (wild-type ribosome), % (no concentration beside the values); hit rate 1.6% among 350,000; AID 720706, 2013;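 active = significant combined selectivity score with lowered wild-type GFP, culture density cut under 30%, mutant RFP and density less affected; inactive = any of these conditions unmet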
# FGF22 binding – binders of human FGF22 protein, primary screen, FGF22 synaptogenesis inhibitor project, biophysical, thermal shift, single point; AID 651658, 2012; activity (Tm shift, normalised), % at 9.99 µM; Fibroblast growth factor 22 (Homo sapiens), Q9HCT0; hit rate 1.5% among 340,000; recombinant FGF22 thermal shift, SYPRO orange fluorescence; percent of sucrose octasulfate shift, DMSO zero;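 active = mean Tm shift, scaled 0 neutral to 100 positive control, at about 1.3% or above, every replicate too, limit read from the data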
# SIRT5 inh – SIRT5 desuccinylase inhibitors, primary screen, biochemical, fluorescence imaging, single point, set 5. NAD-dependent protein deacylase sirtuin-5, mitochondrial (Homo sapiens), Q9NXA8. Purified SirT5, succinyl-peptide AMC, trypsin-coupled fluorescence. inhibition, % at 15 µM. hit rate 1.1% among 330,000. AID 652115, 2013; in the data active = inhibition above about 15%
# FN deposit inh – inhibitors of fibronectin matrix deposition, primary screen, AH1F cells, Alexa488-fibronectin fluorescence, plate reader; AH1F fibroblasts, overnight; hit rate 0.086% among 350,000; inhibition, % at 12.6 µM;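 active = mean inhibition across replicates of 30% or more, regardless of how many single replicates reach that level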
#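 Assay system: AH1F fibroblasts / Quantity: 10000 cells per well / Medium: DMEM plus 2% serum, read in PBS / Reagent: labelled fibronectin 24 nM / Dosing: single dose, pinned / Times: 1 h cell attachment, overnight exposure to compound and label / Signal: fluorescence, ex 485 nm, em 525 nm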
# C2C12 statin – suppressors of statin myotoxicity in C2C12 myotubes, primary screen, cell-based, single point, plate reader; C2C12 myotubes + simvastatin, ATP luminescence, 48 h; scaled: DMSO 0, geranylgeraniol control 100; rescue of ATP level, % at 7.49 µM; hit rate 0.78% among 330,000;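 active = mean ATP rescue above about 67%, or every replicate alone reaching that limit, limit read from the data, passing the limit was not always enough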;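 note: myotubes were challenged with 10 µM simvastatin during compound exposure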
# E-selectin induc – E-selectin induction in HUVECs, primary screen, imaging, HUVEC, immunofluorescence imaging, single point | normalized: neutral wells 0, TNF-alpha wells 100 | activation, % at 7.58 µM | hit rate 0.37% among 260,000 | AID 686992, 2013;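 active = mean E-selectin-positive cell signal at least 10% of the positive control, reached in at least 60% of replicates, without over 20% cell loss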
# Target sequence (P16581 whole entry, looked up): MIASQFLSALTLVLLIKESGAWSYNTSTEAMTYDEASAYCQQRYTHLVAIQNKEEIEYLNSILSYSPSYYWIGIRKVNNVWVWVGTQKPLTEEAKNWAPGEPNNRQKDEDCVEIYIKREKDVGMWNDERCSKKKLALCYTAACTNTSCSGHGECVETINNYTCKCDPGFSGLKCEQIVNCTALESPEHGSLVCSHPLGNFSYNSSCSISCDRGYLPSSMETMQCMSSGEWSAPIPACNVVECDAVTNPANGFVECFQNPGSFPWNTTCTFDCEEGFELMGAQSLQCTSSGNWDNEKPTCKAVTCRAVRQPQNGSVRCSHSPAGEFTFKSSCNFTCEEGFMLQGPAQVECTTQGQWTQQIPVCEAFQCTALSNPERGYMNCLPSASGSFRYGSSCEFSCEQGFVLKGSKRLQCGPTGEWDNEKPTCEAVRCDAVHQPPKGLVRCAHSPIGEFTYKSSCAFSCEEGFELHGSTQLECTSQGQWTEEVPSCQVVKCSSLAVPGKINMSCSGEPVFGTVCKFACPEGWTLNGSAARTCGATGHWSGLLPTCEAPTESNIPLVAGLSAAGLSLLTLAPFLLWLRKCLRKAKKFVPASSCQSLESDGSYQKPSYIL
#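 Test system: HUVEC | Signal: Immunofluorescence imaging | Read-out: Percent E-selectin-positive cells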
# A number is an active result; . = inactive; / = not tested or not shown.
SMILES,rRNA inh HTS,FGF22 binding,SIRT5 inh,FN deposit inh,C2C12 statin,E-selectin induc
COc1cccc2cc(C(=O)C3=C(O)C(=O)N(c4cc(C)on4)C3c3cccs3)oc12 (centres undefined),-26,.,.,.,/,/
CNc1ccc(C=C2C=Cc3ccccc32)cc1,-19.5,.,.,.,.,.
CCOCCCNC(=O)c1oc2ccc(S(=O)(=O)N3CCOCC3)cc2c1C,.,.,.,.,.,/
CC(=O)Nc1sc(C)c(C)c1C(=O)OCC(=O)NCc1ccc(Cl)cc1,.,.,.,/,.,.
Cc1noc(C)c1S(=O)(=O)Nc1ccc2c(c1)C(=O)N([C@@H](C)CO)C[C@H](C)[C@@H](CN(C)S(=O)(=O)c1cccs1)OCCCC[C@@H](C)O2,.,.,/,.,.,/
CSc1ncc(C(=O)Nc2ccc(C(C)=O)cc2)c(-c2ccccc2)n1,.,.,21,.,.,.
C=C(C)C[C@H]1CCn2nncc2COCCNC1=O,.,/,/,.,/,/
CN(C)c1ccc(C(=S)N2CCCCC2)cc1,.,43.3,.,.,.,/
CO[C@H]1CN(C)C(=O)c2cc(NC(=O)c3ccccc3)ccc2OC[C@H](C)N(CC2CC2)C[C@@H]1C,.,/,/,.,.,.
O=S(=O)(O)c1cc(Cl)cc(N=Nc2ccc(O)cc2O)c1O,.,/,39,.,/,/
C[C@@H]1CCCCO[C@@H](CN(C)C)[C@H](C)CN([C@H](C)CO)C(=O)c2cc(NC(=O)Nc3ccc(F)cc3)ccc2O1,.,.,.,/,.,.
CCOP(=O)(OCC)c1nc(-c2ccccc2Cl)oc1N1CCOCC1,.,45,.,.,/,/
COc1ccc(NC(=O)O[C@@H](C)[C@@H]2CN3CCc4c([nH]c5ccc(-c6ccc(OC)cc6)cc45)[C@@H]3C[C@@H]2N(C)C(=O)Nc2ccc(OC)cc2)cc1,-27,.,.,.,.,.
O=C(NC(=S)NNC(=O)c1ccccc1O)c1cccc([N+](=O)[O-])c1,.,.,.,.,.,.
CC(C)c1csc2nc3n(c(=O)c12)CCCCC3,-33.0,.,.,/,.,.
Cc1cc(C)c[n+](-c2nc3ccccc3nc2[N-]S(=O)(=O)c2ccc(Br)s2)c1,.,44.0,.,.,.,/
CCOc1nc(Nc2ccc(F)cc2)nc(N2CCN(c3ccc(OC)cc3)CC2)n1,/,/,/,/,110,/
CC[n+]1c(-c2ccccc2)csc1Nc1c(C)n(C)n(-c2ccccc2)c1=O,.,.,21.2,/,/,/
CC(NS(=O)(=O)c1ccc2[nH]c(=O)c(=O)[nH]c2c1)C(=O)O (centres undefined),.,.,25,.,.,.
C=CCOC(=O)c1cn(CC)c2nc(C)ccc2c1=O,-25,.,.,.,.,.
C[C@@H]1CN([C@@H](C)CO)C(=O)c2cccc(NC(=O)c3ccncc3)c2O[C@@H]1CN(C)C(=O)Nc1ccc(C(F)(F)F)cc1,.,.,.,/,.,.
Cc1cccc(-c2cc3nc4c(c(N5CCC6(CC5)OCCO6)n3n2)CCCC4)c1,.,.,.,/,.,/
CC(C)(SC(=S)N1CCCCCC1)C(=O)O,.,.,.,.,/,.
CCC1=C(c2ccc(C)cc2)S(=O)(=O)N=C1N1CCC(C(=O)NCCCN2CCCCC2C)CC1 (centres undefined),.,.,.,.,115.4,/
COc1cc(/C=C2\SC(=S)N(CCC(=O)Nc3cccc(O)c3)C2=O)cc(OC)c1OC,.,.,.,.,.,.
SMILES,rRNA inh HTS,FGF22 binding,SIRT5 inh,FN deposit inh,C2C12 statin,E-selectin induc
COc1cccc(CN2CCC3(CC2)CN(C(=O)C2CC2)[C@H](CO)c2[nH]c4cc(OC)ccc4c23)c1,.,.,/,/,/,.
CC(=O)Nc1nc2n(n1)C(c1ccc(F)cc1)C=C(c1ccccc1)N2 (centres undefined),/,/,/,/,133,/
C[C@@H]1CN([C@H](C)CO)C(=O)c2cccc(NC(=O)C3CC3)c2O[C@H]1CN(C)C(=O)Nc1ccc2c(c1)OCO2,.,.,.,/,.,.
CC(C)NC(=O)Nc1ccc2c(c1)C(=O)N([C@@H](C)CO)C[C@@H](C)[C@H](CN(C)Cc1ccc(C(F)(F)F)cc1)OCCCC[C@@H](C)O2,.,.,17,.,/,/
CNC[C@H]1Oc2ccc(NC(=O)Nc3ccccc3)cc2C(=O)N([C@@H](C)CO)C[C@@H]1C,.,.,.,.,.,.
COC(=O)C[C@H]1CC[C@@H]2[C@H](COC[C@H](O)CN2S(=O)(=O)c2ccc(F)cc2)O1,.,.,.,.,.,.
COCC(=O)NCc1ccc2c(c1)cc(C)n2C,.,.,/,.,/,/
O=C(NCc1nc(-c2ccc(C(F)(F)F)cc2)no1)Nc1cc(Cl)cc(Cl)c1,-47,.,.,.,.,/
COc1ccc(C(=O)Nc2ccc(S(=O)(=O)Nc3nccnc3OC)cc2)cc1,/,/,/,.,.,/
COC(=O)c1ccc(CN2CC(=O)N3[C@H](CO)[C@H](c4ccc(Br)cc4)[C@H]3C2)cc1,.,.,.,.,/,.
O=C(COC(=O)/C=C/c1ccc(OC(F)F)cc1)NC1CCCCCC1,-18.1,.,/,.,.,.
O=C(COc1ccc(Cl)cc1)Nc1ncc([N+](=O)[O-])s1,-24,.,.,.,/,.
CCc1nc2ccc(C(=O)N3CCN(C(C)=O)CC3)cn2c1N(CC)C(=O)NCCc1ccccc1,.,.,.,.,.,.
C[C@H]1CN([C@@H](C)CO)C(=O)Cc2cc(NS(=O)(=O)c3ccccc3)ccc2O[C@H]1CN(C)C(=O)Nc1cccc2ccccc12,.,.,.,/,.,.
COc1ccc(CNCc2cccc(C)c2)cc1,.,.,.,.,.,.
COC(=O)c1ccc(CSc2nc3sc(C(=O)O)c(C)c3c(=O)[nH]2)cc1,.,.,.,.,/,/
C[C@H](CO)N1C[C@H](C)[C@@H](CN(C)Cc2ccc(C(F)(F)F)cc2)Oc2ccc(NC(=O)CCCN(C)C)cc2C1=O,.,.,.,/,.,.
Cc1ccc(-c2ccc([C@@H]3[C@@H](CO)N4C(=O)CN(S(=O)(=O)c5cccc(F)c5)C[C@H]34)cc2)cc1,.,/,.,/,/,.
Cc1[nH]c2ccccc2c1/C=N/NC(=O)c1cccc(S(=O)(=O)Nc2cccc(C(F)(F)F)c2)c1,.,43.0,.,.,/,.
O=[N+]([O-])c1ccc(N2CCN(Cc3ccc([N+](=O)[O-])o3)CC2)cc1,-23,.,.,.,.,/
